Data published in ChEMBL document CHEMBL3393003, “1,2,3,9b-Tetrahydro-5H-imidazo[2,1-a]isoindol-5-ones as a new class of respiratory syncytial virus (RSV) fusion inhibitors. Part 2: identification of BTA9881 as a preclinical candidate” (Bioorg Med Chem Lett, 2015).
pEC50: −log10 of the molar value.

Legend:
[1] = tested on: Respiratory syncytial virus; assay: Antiviral activity against respiratory syncytial virus A2 infected in human Hep2 cells assessed as reduction in virus-induced cytopathic effect after 5 days by MTT assay; type: functional, organism-based; settings: A2, HEp-2, 120 h
Outline: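 HEp2 cells (1.0 × 10⁴/well) infected at low moi (RSV A2 at moi 0.01) and added to serial compound dilutions; incubated 5 days at 37 °C, 5% CO₂. CPE read by MTT (1 mg/ml) metabolism after 2 h incubation.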

[2] = Cytotoxicity against human Hep2 cells assessed as reduction in cell viability after 5 days by MTT assay; type: cell-based, HEp-2
Outline: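 Uninfected HEp2 cells (1.0 × 10⁴/well) exposed to serial compound dilutions for 5 days at 37 °C, 5% CO₂. Viability read by MTT (1 mg/ml) metabolism after 2 h incubation.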

[3] = tested on: Respiratory syncytial virus; assay: Potency shift index, ratio of EC50 for respiratory syncytial virus A2 infected in human Hep2 in presence of 1.5 mg/mL Alpha-1-acid glycoprotein to EC50 for respiratory syncytial virus A2 infected in human Hep2 in absence of Alpha-1-acid glycoprotein; type: functional

Compound | pEC50 [1] | CC50 at 120 h [2] [nM] | Ratio EC50 [3]
O=C(c1ccc(F)nc1)N1CCN2C(=O)c3ccncc3[C@@]12c1ccc(Cl)cc1 | 5.11 |  | 
O=C(c1cscn1)N1CCN2C(=O)c3ccncc3C12c1ccc(Cl)cc1 (racemic) | 6.74 | > 18000 | 16
O=C(c1csc(-c2cccs2)n1)N1CCN2C(=O)c3ccncc3C12c1ccc(Cl)cc1 (racemic) | 7.57 | > 15000 | 16
O=C(c1cccs1)N1CCN2C(=O)c3ccncc3C12c1ccc(Cl)cc1 (racemic) | 6.89 | > 18000 | 12
O=C(c1cccc(Cl)n1)N1CCN2C(=O)c3ccncc3C12c1ccc(Cl)cc1 (racemic) | 6.96 | > 17000 | 27
O=C(c1ccoc1)N1CCN2C(=O)c3ccncc3[C@@]12c1ccc(Cl)cc1 | 6.17 |  | 
O=C(c1ccc(F)cc1)N1CCN2C(=O)c3cc[n+]([O-])cc3[C@]12c1ccc(Cl)cc1 | 6.77 |  | 
O=C(c1csc(-c2cccnc2)n1)N1CCN2C(=O)c3ccncc3[C@]12c1ccc(Cl)cc1 | 7.89 |  | 
O=C(c1ccon1)N1CCN2C(=O)c3ccncc3C12c1ccc(Cl)cc1 (racemic) | 6.74 | > 20000 | 11
O=C(c1ccoc1)N1CCN2C(=O)c3ccncc3C12c1ccc(Cl)cc1 (racemic) | 7.02 | > 19000 | 2.4
Cc1nc(C(=O)N2CCN3C(=O)c4ccncc4C23c2ccc(Cl)cc2)cs1 (racemic) | 7.14 | > 18000 | 5.7
O=C(c1csc(-c2cccnc2)n1)N1CCN2C(=O)c3ccncc3C12c1ccc(Cl)cc1 (racemic) | 7.60 | > 15000 | 10
O=C(NCc1ccc(F)cc1)N1CCN2C(=O)c3ccncc3C12c1ccc(Cl)cc1 (racemic) | 6.03 | > 20000 | 
O=C(NCCc1ccc(F)cc1)N1CCN2C(=O)c3ccncc3C12c1ccc(Cl)cc1 (racemic) | 6.21 | > 20000 | 
O=C(c1cccnc1)N1CCN2C(=O)c3ccncc3C12c1ccc(Cl)cc1 (racemic) | 6.68 | > 51000 | 2.8
O=C(c1cccnc1)N1CCN2C(=O)c3ccncc3[C@@]12c1ccc(Cl)cc1 | < 5.92 |  | 
Cn1cncc1C(=O)N1CCN2C(=O)c3ccncc3C21c1ccc(Cl)cc1 (racemic) | 6.14 | > 20000 | 
O=C(c1ccc(F)cc1)N1CCN2C(=O)c3cc[n+]([O-])cc3[C@@]12c1ccc(Cl)cc1 | 5.07 |  | 
Cc1oc(-c2ccccc2)cc1C(=O)N1CCN2C(=O)c3ccncc3C21c1ccc(Cl)cc1 (racemic) | 5.80 | > 15000 | 
O=C(c1ccc(F)cc1)N1CCN2C(=O)c3ccncc3[C@@]12c1ccc(Cl)cc1 | 4.85 |  | 
O=C(Nc1ccc(F)cc1)N1CCN2C(=O)c3ccncc3C12c1ccc(Cl)cc1 (racemic) | 6.00 | > 20000 | 
O=C(c1csc(-c2ccncc2)n1)N1CCN2C(=O)c3ccncc3C12c1ccc(Cl)cc1 (racemic) | 5.64 | > 15000 | 
Cn1cnc(C(=O)N2CCN3C(=O)c4ccncc4C23c2ccc(Cl)cc2)c1 (racemic) | 6.12 | > 20000 | 
O=C(c1ccc2ccccc2n1)N1CCN2C(=O)c3ccncc3C12c1ccc(Cl)cc1 (racemic) | 5.07 | > 17000 | 
O=C(c1ccc(F)cc1)N1CCN2C(=O)c3ccncc3[C@]12c1ccc(Cl)cc1 | 6.96 |  | 
O=C(c1cc2ccccc2o1)N1CCN2C(=O)c3ccncc3C12c1ccc(Cl)cc1 (racemic) | 5.19 | > 17000 | 
O=C(c1ccccn1)N1CCN2C(=O)c3ccncc3C12c1ccc(Cl)cc1 (racemic) | 6.11 | > 19000 | 
O=C(c1ccno1)N1CCN2C(=O)c3ccncc3C12c1ccc(Cl)cc1 (racemic) | 6.43 | > 19000 | 
O=C(c1csc(-c2cccnc2)n1)N1CCN2C(=O)c3ccncc3[C@@]12c1ccc(Cl)cc1 | 6.04 |  | 
